Laboratory results from ChEMBL document CHEMBL1146966, “Beta'-hydroxy-alpha,beta-unsaturated ketones: a new pharmacophore for the design of anticancer drugs” (2006).

tested on: SW1573; assay: Antiproliferative activity against SW1573 cell line after 48 hrs by SRB assay; type: functional; details: Homo sapiens, SW1573, 48 h
How it was run: (§1)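 Human solid tumor cells exposed 48 h to compound in duplicate at five tenfold dilutions, top final concentration 100 µM (DMSO stock at 400× that; controls got matching DMSO). Cells precipitated with ice-cold 50% TCA, fixed 60 min at 4 °C, stained by SRB, OD read at 490 nm. Percentage growth from OD at start versus end of exposure, corrected for medium-only background. GI50 = concentration giving PG +50 (NCI protocol); means of two to four experiments.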

Compound | GI50 [µM]
CC(=O)/C=C/C1CCCCC1 | 30
CC(C)C/C=C/C(=O)c1ccccc1 | 31
CC(C)CC(O)CC(=O)/C=C\c1ccccc1 (stereo not drawn) | 13
CC(C)C/C=C(/C(=O)c1ccccc1)c1ccccc1 | 33
Cc1ccc(/C=C\C(=O)CC(O)CC(C)C)cc1 (stereo not drawn) | 12
O=C(/C=C/c1ccccc1)CC(O)c1ccccc1 (stereo not drawn) | 4.3
CCCCCC/C=C/C(C)=O | 79
CC(C)CC(O)C(C)C(=O)/C=C\c1ccc(Br)cc1 (stereo not drawn) | 11
CC(C)(C)/C=C/C(=O)CC(O)C(C)(C)C (stereo not drawn) | 26
CC(C)C/C=C(\CO)C(=O)c1ccccc1 | 24
O=C(/C=C/C1CCCCC1)CC(O)C1CCCCC1 (stereo not drawn) | 3.1
O=C(/C=C/CCCCCCCCCCBr)CC(O)CCCCCCCCCCBr (stereo not drawn) | 30
CC(C)C/C=C/C(=O)CC(O)CC(C)C (stereo not drawn) | 27
CCCCCC/C=C/C(=O)CC(O)CCCCCC (stereo not drawn) | 25
C/C(=C\CC(C)C)C(=O)c1ccccc1 | > 100
C/C(=C\C1CCCCC1)C(=O)c1ccccc1 | 36

tested on: WiDr; assay: Antiproliferative activity against WiDr cell line after 48 hrs by SRB assay; type: functional; details: Homo sapiens; how it was run: as §1

Compound | GI50 [µM]
CC(=O)/C=C/C1CCCCC1 | 23
CC(C)C/C=C/C(=O)c1ccccc1 | 22
CC(C)CC(O)CC(=O)/C=C\c1ccccc1 (stereo not drawn) | 16
CC(C)C/C=C(/C(=O)c1ccccc1)c1ccccc1 | 21
Cc1ccc(/C=C\C(=O)CC(O)CC(C)C)cc1 (stereo not drawn) | 15
O=C(/C=C/c1ccccc1)CC(O)c1ccccc1 (stereo not drawn) | 14
CCCCCC/C=C/C(C)=O | 56
CC(C)CC(O)C(C)C(=O)/C=C\c1ccc(Br)cc1 (stereo not drawn) | 12
CC(C)(C)/C=C/C(=O)CC(O)C(C)(C)C (stereo not drawn) | 59
CC(C)C/C=C(\CO)C(=O)c1ccccc1 | 19
O=C(/C=C/C1CCCCC1)CC(O)C1CCCCC1 (stereo not drawn) | 2.9
O=C(/C=C/CCCCCCCCCCBr)CC(O)CCCCCCCCCCBr (stereo not drawn) | 32
CC(C)C/C=C/C(=O)CC(O)CC(C)C (stereo not drawn) | 21
CCCCCC/C=C/C(=O)CC(O)CCCCCC (stereo not drawn) | 31
C/C(=C\CC(C)C)C(=O)c1ccccc1 | > 100
C/C(=C\C1CCCCC1)C(=O)c1ccccc1 | 41

tested on: A2780; assay: Antiproliferative activity against A2780 cell line after 48 hrs by SRB assay; type: functional; details: Homo sapiens, A2780, 48 h; how it was run: as §1

Compound | GI50 [µM]
CC(=O)/C=C/C1CCCCC1 | 21
CC(C)C/C=C/C(=O)c1ccccc1 | 20
CC(C)CC(O)CC(=O)/C=C\c1ccccc1 (stereo not drawn) | 2.6
CC(C)C/C=C(/C(=O)c1ccccc1)c1ccccc1 | 21
Cc1ccc(/C=C\C(=O)CC(O)CC(C)C)cc1 (stereo not drawn) | 3.9
O=C(/C=C/c1ccccc1)CC(O)c1ccccc1 (stereo not drawn) | 3.3
CCCCCC/C=C/C(C)=O | 91
CC(C)CC(O)C(C)C(=O)/C=C\c1ccc(Br)cc1 (stereo not drawn) | 5.5
CC(C)(C)/C=C/C(=O)CC(O)C(C)(C)C (stereo not drawn) | 9.9
CC(C)C/C=C(\CO)C(=O)c1ccccc1 | 18
O=C(/C=C/C1CCCCC1)CC(O)C1CCCCC1 (stereo not drawn) | 1.8
O=C(/C=C/CCCCCCCCCCBr)CC(O)CCCCCCCCCCBr (stereo not drawn) | 16
CC(C)C/C=C/C(=O)CC(O)CC(C)C (stereo not drawn) | 17
CCCCCC/C=C/C(=O)CC(O)CCCCCC (stereo not drawn) | 26
C/C(=C\CC(C)C)C(=O)c1ccccc1 | > 100
C/C(=C\C1CCCCC1)C(=O)c1ccccc1 | 28
